Bioassay records from PubChem BioAssay.
A selection: hits, their analogues and other compounds. The true share with any hit is near 1.5%.
FLuc inh counter: counter-screen for luciferase assay inhibitors: firefly luciferase inhibition; actives 1.5% (n = 200,000); inhibition, % at 10 µM; ATPLite firefly luciferase biochemical luminescence, 10 min;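 active = inhibition above about 50% when tested at 10 µM, limit read from the data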
Target sequence (P08659 whole entry, looked up): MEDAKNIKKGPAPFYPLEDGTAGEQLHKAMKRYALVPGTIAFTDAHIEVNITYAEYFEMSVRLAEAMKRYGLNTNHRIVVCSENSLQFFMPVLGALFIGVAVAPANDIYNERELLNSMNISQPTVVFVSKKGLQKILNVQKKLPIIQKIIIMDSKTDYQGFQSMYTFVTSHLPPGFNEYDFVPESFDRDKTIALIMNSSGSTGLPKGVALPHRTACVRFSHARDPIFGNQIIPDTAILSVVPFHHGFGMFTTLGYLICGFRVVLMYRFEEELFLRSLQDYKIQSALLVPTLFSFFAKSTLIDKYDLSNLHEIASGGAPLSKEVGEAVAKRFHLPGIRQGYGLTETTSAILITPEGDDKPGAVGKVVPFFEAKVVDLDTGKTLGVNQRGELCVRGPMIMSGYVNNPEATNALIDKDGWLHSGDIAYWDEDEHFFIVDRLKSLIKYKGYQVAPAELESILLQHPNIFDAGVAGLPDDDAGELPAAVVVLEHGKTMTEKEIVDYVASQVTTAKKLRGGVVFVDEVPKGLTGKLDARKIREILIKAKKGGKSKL
TRAIL sens C8: sensitizes caspase-8 expressing cells to TRAIL | NB7+C8 cells + TRAIL, ATPlite viability luminescence | AID 624354 | inhibition (viability loss, TRAIL sensitization), % at 10 µM | actives 1% (n = 360,000);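 active = compounds causing at least 50% loss of cell viability in the single-dose screen, relative to plate controls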
PPC-1+TRAIL kill: kills PPC-1 cancer cells in the presence of TRAIL; cell killing (% activity), % at 4 µM or 5 µM; PPC-1 cells + TRAIL, ATPLite viability luminescence; actives 0.41% (n = 220,000); AID 1443;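 active = cell killing above 50% in the first pass at 4 µM, then a duplicate retest at 5 µM averaging 50% or more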;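 note: plate controls were cells with TRAIL plus DMSO for no effect and medium-only wells lacking cells for full effect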
FLuc stim CS: affects firefly luciferase, flagging false hits in luciferase stimulation screens. P08659. ATPlite luciferase biochemical, luminescence, 10 min; 0 = ATP-free wells, 1 = DMSO control. activation factor at 10 µM. 200,000 tested, under 10 active. AID 1027;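 active = luciferase activation factor, scaled between plate controls, of at least 2 with compound at 10 µM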
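Material: Luciferase/luciferin reagent mix | Doses: Test compounds dosed from 2 mM stocks in 100% DMSO | Timing: 10 min incubation after luciferase reagent addition, room temperature | Measured by: Luminescence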
PPC1 cytotox: PPC-1 cell cytotoxicity; PPC-1 viability, ATPlite luminescence, overnight; shares compounds with PPC-1+TRAIL kill; cytotoxicity, % at 5 µM; actives 50% (n = 1,200);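 active = reconfirmed compounds whose average cytotoxicity reaches 50% or more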;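 note: 0% = DMSO-treated cells and 100% = wells holding medium but no cells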
Starred values were filed as active, the others as inactive.

Results for COC(=O)C1=C(c2ccc(F)cc2F)C[C@@H]2CC[C@H]1N2C(=O)NC1Cc2ccccc2C1 ?
TRAIL sens C8: 16

How did CC[C@@]1(O)C(=O)OCc2c1cc1n(c2=O)Cc2cc3ccccc3nc2-1 do in these assays?
PPC-1+TRAIL kill: 49

What do the screens show for `O=C1NC(=O)C2(CCN(c3ccccc3)CC2)C(=O)N1`?
TRAIL sens C8: 6

What do the screens show for `COC(=O)C(C)Oc1cc(C)cc2oc(=O)c3c(c12)CCCC3` (stereo not given)?
FLuc inh counter: 1; TRAIL sens C8: 34; PPC-1+TRAIL kill: 0; FLuc stim CS: 1; PPC1 cytotox: 15

What do the screens show for `COc1ccc(CC2NCC(O)C2OC(C)=O)cc1` (stereo not given)?
TRAIL sens C8: 85*

What do the screens show for `CCOC(=O)[C@]12Cc3cc(C)ccc3[C@H]1N(Cc1ccccc1)C(=O)c1cc(F)c(F)cc12`?
TRAIL sens C8: 21

Results for Cn1ccnc1P(=S)(c1nccn1C)N1CCOCC1 ?
FLuc inh counter: -9; TRAIL sens C8: 0; PPC-1+TRAIL kill: 8; FLuc stim CS: 1.1; PPC1 cytotox: -9

What do the screens show for `O=C1C2CC(CN3CCCCC23)C2CCCCN12` (stereo not given)?
TRAIL sens C8: -17

How did O=C1c2ccccc2-n2nnc(-c3ccccc3)c2C2c3cc(Br)ccc3CCN12 (stereo not given) do in these assays?
TRAIL sens C8: -10

What do the screens show for `CCC1(OC(=O)CN)C(=O)OCc2c1cc1n(c2=O)Cc2cc3ccccc3nc2-1` (stereo not given)?
TRAIL sens C8: 31; PPC-1+TRAIL kill: 30; PPC1 cytotox: 28

Results for CC(=O)OC[C@]12CCC(C)=C[C@H]1O[C@@H]1[C@H](O)[C@@H](OC(C)=O)[C@@]2(C)[C@]12CO2 ?
TRAIL sens C8: 89*; PPC-1+TRAIL kill: 65*; PPC1 cytotox: 63*

How did C[C@@H]1O[C@@H](O[C@H]2C[C@@H](O)[C@]3(CO)[C@H]4[C@H](O)C[C@]5(C)[C@@H](C6COC(=O)C6)CC[C@]5(O)[C@@H]4CC[C@]3(O)C2)[C@H](O)[C@H](O)[C@H]1O (stereo not given in full) do in these assays?
FLuc inh counter: -2; TRAIL sens C8: 39; PPC-1+TRAIL kill: 61*; FLuc stim CS: 1; PPC1 cytotox: 63*

What do the screens show for `CCN(CC)c1ccc(/C=C/[N+](=O)[O-])cc1`?
FLuc inh counter: -4; TRAIL sens C8: 10; PPC-1+TRAIL kill: 4; FLuc stim CS: 1

Results for CC(C)(C)c1cc([N+](=O)[O-])cc(C(C)(C)C)c1O ?
FLuc inh counter: -2; PPC-1+TRAIL kill: 21; FLuc stim CS: 1

How did O=C(Nc1ccc(C(=O)O)cc1)Oc1ccc(N(CCCl)CCCl)cc1 do in these assays?
TRAIL sens C8: 10

How did C=C(CO)CC1CC(O)[C@]2(C)OC3CC4OC5C[C@]6(C)O[C@]7(C)CCC8OC9C[C@]%10(C)OC%11C(C)=CC(=O)OC%11CC%10OC9C[C@@H](C)C8OC7CC6O[C@]5(C)C/C=C\C4OC3CC2O1 (stereo not given in full) do in these assays?
FLuc inh counter: -1; TRAIL sens C8: 8; PPC-1+TRAIL kill: 7; FLuc stim CS: 1

Results for O=[N+]([O-])/C=C/c1c(Cl)cccc1Cl ?
TRAIL sens C8: 71*

What do the screens show for `COC(=O)C1=C(c2cccc(C#N)c2)C[C@@H]2CC[C@H]1N2C(=O)N1CCCCC1`?
TRAIL sens C8: 9

Results for NC(Cc1ccccc1Cl)c1nn[nH]n1 (stereo not given) ?
TRAIL sens C8: 1

Results for C=C(C=O)CC1CC(O)[C@]2(C)OC3CC4OC5C[C@]6(C)O[C@]7(C)CCC8OC9C[C@]%10(C)OC%11C(C)=CC(=O)OC%11CC%10OC9C[C@@H](C)C8OC7CC6O[C@]5(C)CC5OC5C4OC3CC2O1 (stereo not given in full) ?
FLuc inh counter: -4; TRAIL sens C8: 96*; PPC-1+TRAIL kill: 80*; FLuc stim CS: 1; PPC1 cytotox: 78*

What do the screens show for `CCN1/C(=C\C=C\C2=[N+](CC)c3ccccc3C2(C)C)C(C)(C)c2ccccc21`?
FLuc inh counter: 30; TRAIL sens C8: 77*; PPC-1+TRAIL kill: 55*; FLuc stim CS: 0.7; PPC1 cytotox: 60*

Results for COC1CC(OC2CCC3(C)C(CCC4C3CCC3(C)C(C5=CC(=O)OC5)C(OC(C)=O)CC43O)C2)OC(C)C1OC1OC(COC2OC(CO)C(O)C(O)C2O)C(O)C(O)C1O (stereo not given) ?
PPC-1+TRAIL kill: 48; PPC1 cytotox: 56*

How did CC1=CC2OC3CC4OC(=O)C=CC=CC(=O)OCCC(C)C(O)C(=O)OCC2(CC1O)C4(C)C31CO1 (stereo not given) do in these assays?
TRAIL sens C8: 72*

How did NC(=S)c1cn(C2OC(CO)C(O)C2O)c2ncnc(N)c12 (stereo not given) do in these assays?
TRAIL sens C8: 67*; PPC-1+TRAIL kill: 55*; PPC1 cytotox: 55*

How did COc1cccc(NP2(=O)OCC(C)([N+](=O)[O-])CO2)c1 (stereo not given) do in these assays?
TRAIL sens C8: -3

Results for C=C1C(=O)O[C@@H]2C[C@@H](C)[C@@H]3C=CC(=O)[C@@]3(C)[C@@H](O)[C@H]12 ?
TRAIL sens C8: 77*; PPC-1+TRAIL kill: 60*; PPC1 cytotox: 57*

What do the screens show for `COc1ccccc1N1CCN(Cc2ccccc2F)CC1`?
FLuc inh counter: 1; TRAIL sens C8: -10; PPC-1+TRAIL kill: 18; FLuc stim CS: 1; PPC1 cytotox: 8
